Measured values as given in ChEMBL document CHEMBL5649170, “Sustained microglial depletion with CSF1R inhibitor impairs parenchymal plaque development in an Alzheimer's disease model” (Nat Commun, 2019).

Assays:
Mus musculus [1] = experiment: Antialzheimer activity in 5XFAD mouse assessed as microglial numbers by measuring number of Iba positive cells per FOV in […] cortex at 75 ppm administered as rodent chow starting from 1.5 months and measured after 5 months by immunolabeling based confocal microscopic analysis (reference value: 176 to 654); assay type: functional; settings: route po, time 3.5 months, 2555 h
Outline: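 5xFAD mice fed PLX3397 at 75 ppm in AIN-76A chow from 1.5 to 5 months of age; retrosplenial and somatosensory cortex sections stained with Thio-S and immunolabeled for IBA1; confocal imaging, IBA1+ cells and plaques quantified per region; two-tailed independent t-test, n = 4–5 per group, mean ± SEM.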

Mus musculus [2] = experiment: Antialzheimer activity in 5XFAD mouse assessed as number of Iba positive cells per FOV in microglia at 1200 ppm administered as rodent chow for 3 days by DAPI staining based immunolabeling analysis (reference value: 119 to 154); assay type: functional; settings: route po, time 3 day
[3] = Drug concentration in mouse brain at 300 ppm administered as rodent chow for 14 days; assay type: ADME, tissue-based; settings: route po, time 14 day, read-out: Ct
[4] = biological target: Tyrosine-protein kinase ITK/TSK (Homo sapiens, UniProt Q08881); experiment: Inhibition of ITK (unknown origin)
[5] = Effect on Siglech gene expression in wild type mouse hippocampus at 1200 ppm administered as rodent chow starting from 1.5 months and measured after 7 months by RNA-Seq analysis (reference value: 3.309 to 4.234 RPKM); assay type: functional; settings: route po, time 5.5 months, 4015 h
Mus musculus [6] = experiment: Antialzheimer activity in 5XFAD mouse assessed as iron reactivity by measuring hemosiderin intensity of prussian blue staining in […] cortex at 1200 ppm administered as rodent chow starting from 1.5 months and measured after 7 months by confocal microscopic analysis (reference value: 0.1 to 4.791 a.u.); assay type: functional; settings: route po, time 5.5 months, 4015 h
Outline: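 Wild-type or 5xFAD mice fed PLX5622 (1200 ppm) in AIN-76A chow from 1.5 months of age, examined in 4- and 7-month-old cohorts. Brain sections stained with a Prussian blue kit per kit instructions to detect iron deposits (microbleeds).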

[7] = biological target: Protein kinase C beta type (Homo sapiens, UniProt P05771); experiment: Inhibition of PRKCB2 (unknown origin)
[8] = Effect on Cx3cr1 gene expression in 5XFAD mouse cortex at 1200 ppm administered as rodent chow starting from 1.5 months and measured after 7 months by RNA-Seq analysis (reference value: 15.803 to 19.787); assay type: functional; settings: route po, time 5.5 months, 4015 h
[9] = biological target: Casein kinase II subunit alpha (Homo sapiens, UniProt P68400); experiment: Inhibition of CSNK2A1 (unknown origin)
Mus musculus [10] = experiment: Effect on APP processing pathway in wildtype mouse assessed as ADAM10 protein signal intensity in cortex at 1200 ppm administered as rodent starting from 1.5 months and measured after 7 months (reference value: 37.275 to 230.211 %); assay type: functional; settings: route po, time 5.5 months, 4015 h
[11] = biological target: T1, Macrophage colony-stimulating factor 1 receptor (Mus musculus) (UniProt P09581); experiment: In vivo inhibition of CSF1R in wildtype mouse assessed as number of S100bteta positive cells per FOV in […] cortex at 1200 ppm administered as rodent chow for 10 to 24 weeks by immunolabelling based confocal microscopic analysis (reference value: 296 to 337); assay type: functional; settings: route po, time 10-24 weeks
T1 sequence (whole entry): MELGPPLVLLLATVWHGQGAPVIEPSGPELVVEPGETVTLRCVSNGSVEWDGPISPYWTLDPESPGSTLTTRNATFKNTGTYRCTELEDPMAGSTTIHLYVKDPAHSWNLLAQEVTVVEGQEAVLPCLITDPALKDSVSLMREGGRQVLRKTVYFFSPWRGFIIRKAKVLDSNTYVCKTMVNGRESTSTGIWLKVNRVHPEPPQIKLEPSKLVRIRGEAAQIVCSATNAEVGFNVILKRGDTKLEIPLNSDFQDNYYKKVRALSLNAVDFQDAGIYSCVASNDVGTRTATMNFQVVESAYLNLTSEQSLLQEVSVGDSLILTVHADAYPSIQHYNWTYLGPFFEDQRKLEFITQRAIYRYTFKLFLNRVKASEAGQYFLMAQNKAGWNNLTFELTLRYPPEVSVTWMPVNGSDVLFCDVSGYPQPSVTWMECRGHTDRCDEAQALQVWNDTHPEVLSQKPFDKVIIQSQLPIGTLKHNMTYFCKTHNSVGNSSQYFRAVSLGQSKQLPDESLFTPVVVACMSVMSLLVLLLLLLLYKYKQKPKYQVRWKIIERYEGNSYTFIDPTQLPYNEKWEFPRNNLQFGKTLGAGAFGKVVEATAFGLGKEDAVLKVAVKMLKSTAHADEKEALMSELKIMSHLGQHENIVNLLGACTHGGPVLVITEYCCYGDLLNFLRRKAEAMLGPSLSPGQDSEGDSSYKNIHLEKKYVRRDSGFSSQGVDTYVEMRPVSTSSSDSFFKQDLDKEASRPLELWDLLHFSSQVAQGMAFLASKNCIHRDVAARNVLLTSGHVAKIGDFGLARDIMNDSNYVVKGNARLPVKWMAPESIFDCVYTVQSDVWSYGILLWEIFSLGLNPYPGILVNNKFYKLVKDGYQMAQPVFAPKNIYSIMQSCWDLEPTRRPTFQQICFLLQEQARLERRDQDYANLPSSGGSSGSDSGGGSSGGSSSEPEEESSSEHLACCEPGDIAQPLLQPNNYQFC

[12] = biological target: Phosphorylase b kinase gamma catalytic chain, liver/testis isoform (Homo sapiens, UniProt P15735); experiment: Inhibition of PHKG2 (unknown origin)
[13] = biological target: Hepatocyte growth factor receptor (Homo sapiens, UniProt P08581); experiment: Inhibition of MET (unknown origin)
[14] = Effect on Csf1r RPKM gene expression in 5XFAD mouse cortex at 1200 ppm administered as rodent chow starting from 1.5 months and measured after 7 months by RNA-Seq analysis (reference value: 26.750 to 37.128 RPKM); assay type: functional; settings: route po, time 5.5 months, 4015 h
[15] = biological target: Serine/threonine-protein kinase PAK 6 (Homo sapiens, UniProt Q9NQU5); experiment: Inhibition of PAK6 (unknown origin)
[16] = biological target: Mitogen-activated protein kinase kinase kinase kinase 4 (Homo sapiens, UniProt O95819); experiment: Inhibition of MAP4K4 (unknown origin)
[17] = biological target: Tyrosine-protein kinase JAK3 (Homo sapiens, UniProt P52333); experiment: Inhibition of JAK3 (unknown origin)
[18] = Toxicity in wildtype mouse assessed as number of triads at 1200 ppm administered as rodent chow for 10 to 24 weeks by Y-maze test (reference value: 4 to 9); settings: in vivo, po, time 10-24 weeks
Mus musculus [19] = experiment: Antialzheimer activity in 5XFAD mouse assessed as number of entries to perimeter zone at 1200 ppm administered as rodent chow for 10 to 24 weeks by Open field test (reference value: 22 to 55); assay type: functional; settings: route po, time 10-24 weeks
[20] = Effect on Hexb gene expression in wild type mouse cortex at 1200 ppm administered as rodent chow starting from 1.5 months and measured after 7 months by RNA-Seq analysis (reference value: 38.813 to 48.079); assay type: functional; settings: route po, time 5.5 months, 4015 h
[21] = biological target: Calcium/calmodulin-dependent protein kinase type II subunit beta (Homo sapiens, UniProt Q13554); experiment: Inhibition of CAMK2B (unknown origin)
[22] = Half-life in mouse at 1.92 mg/kg, iv administered as single dose; assay type: ADME, organism-based; settings: in vivo

Mitogen-activated protein kinase kinase kinase kinase 4, sequence (O95819 whole entry): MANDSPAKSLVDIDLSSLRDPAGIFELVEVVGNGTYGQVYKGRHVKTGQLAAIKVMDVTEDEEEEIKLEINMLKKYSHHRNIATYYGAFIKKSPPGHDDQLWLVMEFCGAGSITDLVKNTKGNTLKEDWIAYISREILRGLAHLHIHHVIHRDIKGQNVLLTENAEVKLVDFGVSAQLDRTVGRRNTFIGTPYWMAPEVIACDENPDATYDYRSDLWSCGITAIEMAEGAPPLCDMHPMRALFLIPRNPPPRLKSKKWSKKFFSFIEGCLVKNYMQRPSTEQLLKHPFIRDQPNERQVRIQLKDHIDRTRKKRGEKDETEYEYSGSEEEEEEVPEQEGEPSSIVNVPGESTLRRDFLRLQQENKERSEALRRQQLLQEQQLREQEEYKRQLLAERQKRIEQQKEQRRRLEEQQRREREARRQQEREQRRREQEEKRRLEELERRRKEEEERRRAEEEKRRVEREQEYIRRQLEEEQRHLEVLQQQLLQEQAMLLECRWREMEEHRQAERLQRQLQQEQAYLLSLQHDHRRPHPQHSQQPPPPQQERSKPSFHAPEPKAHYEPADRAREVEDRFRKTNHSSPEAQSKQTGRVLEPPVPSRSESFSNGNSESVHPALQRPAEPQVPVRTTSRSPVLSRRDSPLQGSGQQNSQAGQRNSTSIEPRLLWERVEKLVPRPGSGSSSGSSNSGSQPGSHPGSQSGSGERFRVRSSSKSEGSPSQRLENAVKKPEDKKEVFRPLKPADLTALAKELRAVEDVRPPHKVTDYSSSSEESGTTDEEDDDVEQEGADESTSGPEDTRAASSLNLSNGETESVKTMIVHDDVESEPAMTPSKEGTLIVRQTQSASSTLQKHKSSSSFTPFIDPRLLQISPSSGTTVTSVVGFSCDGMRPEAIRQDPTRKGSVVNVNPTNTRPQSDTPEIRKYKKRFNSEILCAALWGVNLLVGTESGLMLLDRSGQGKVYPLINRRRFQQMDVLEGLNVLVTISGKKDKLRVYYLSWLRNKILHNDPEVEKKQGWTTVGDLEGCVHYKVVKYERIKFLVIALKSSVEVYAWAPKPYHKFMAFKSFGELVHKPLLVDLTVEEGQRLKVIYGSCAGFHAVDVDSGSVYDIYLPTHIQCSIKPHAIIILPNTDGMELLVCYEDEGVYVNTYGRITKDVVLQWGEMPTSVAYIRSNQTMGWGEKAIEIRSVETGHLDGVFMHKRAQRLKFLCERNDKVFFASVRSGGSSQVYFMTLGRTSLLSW
Serine/threonine-protein kinase PAK 6, sequence (Q9NQU5 whole entry): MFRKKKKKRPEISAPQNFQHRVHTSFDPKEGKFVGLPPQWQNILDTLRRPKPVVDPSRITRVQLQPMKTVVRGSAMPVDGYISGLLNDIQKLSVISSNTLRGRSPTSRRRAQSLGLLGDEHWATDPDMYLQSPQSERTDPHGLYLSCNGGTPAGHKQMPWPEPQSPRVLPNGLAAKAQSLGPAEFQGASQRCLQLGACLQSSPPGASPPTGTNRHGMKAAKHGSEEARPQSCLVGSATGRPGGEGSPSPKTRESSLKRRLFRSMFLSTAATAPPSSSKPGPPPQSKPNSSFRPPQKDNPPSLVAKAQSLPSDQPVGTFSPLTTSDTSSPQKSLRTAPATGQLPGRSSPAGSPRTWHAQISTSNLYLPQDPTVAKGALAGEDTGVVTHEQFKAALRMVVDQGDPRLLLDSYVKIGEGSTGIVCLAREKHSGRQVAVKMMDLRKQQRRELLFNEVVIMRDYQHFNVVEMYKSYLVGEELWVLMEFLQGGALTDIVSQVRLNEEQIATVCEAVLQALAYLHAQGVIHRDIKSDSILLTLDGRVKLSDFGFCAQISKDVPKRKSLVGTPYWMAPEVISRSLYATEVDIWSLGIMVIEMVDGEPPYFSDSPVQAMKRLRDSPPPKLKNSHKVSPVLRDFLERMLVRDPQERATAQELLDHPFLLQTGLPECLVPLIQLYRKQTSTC
Tyrosine-protein kinase ITK/TSK, sequence (Q08881 whole entry): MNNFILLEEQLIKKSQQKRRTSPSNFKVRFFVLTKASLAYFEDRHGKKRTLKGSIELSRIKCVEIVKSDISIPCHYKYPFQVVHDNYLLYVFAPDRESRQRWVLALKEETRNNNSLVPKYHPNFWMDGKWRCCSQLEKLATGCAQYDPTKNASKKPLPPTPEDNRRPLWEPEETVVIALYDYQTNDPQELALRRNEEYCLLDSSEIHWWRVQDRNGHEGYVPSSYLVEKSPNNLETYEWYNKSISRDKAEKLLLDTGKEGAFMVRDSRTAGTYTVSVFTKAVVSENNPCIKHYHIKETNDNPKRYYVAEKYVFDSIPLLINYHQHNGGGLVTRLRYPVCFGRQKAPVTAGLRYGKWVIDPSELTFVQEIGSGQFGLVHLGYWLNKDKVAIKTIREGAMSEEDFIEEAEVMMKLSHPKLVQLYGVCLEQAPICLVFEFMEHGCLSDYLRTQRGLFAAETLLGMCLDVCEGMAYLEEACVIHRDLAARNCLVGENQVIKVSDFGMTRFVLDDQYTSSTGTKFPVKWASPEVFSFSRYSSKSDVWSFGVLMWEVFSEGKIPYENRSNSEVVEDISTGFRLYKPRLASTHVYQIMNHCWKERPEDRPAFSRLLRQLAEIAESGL
Calcium/calmodulin-dependent protein kinase type II subunit beta, sequence (Q13554 whole entry): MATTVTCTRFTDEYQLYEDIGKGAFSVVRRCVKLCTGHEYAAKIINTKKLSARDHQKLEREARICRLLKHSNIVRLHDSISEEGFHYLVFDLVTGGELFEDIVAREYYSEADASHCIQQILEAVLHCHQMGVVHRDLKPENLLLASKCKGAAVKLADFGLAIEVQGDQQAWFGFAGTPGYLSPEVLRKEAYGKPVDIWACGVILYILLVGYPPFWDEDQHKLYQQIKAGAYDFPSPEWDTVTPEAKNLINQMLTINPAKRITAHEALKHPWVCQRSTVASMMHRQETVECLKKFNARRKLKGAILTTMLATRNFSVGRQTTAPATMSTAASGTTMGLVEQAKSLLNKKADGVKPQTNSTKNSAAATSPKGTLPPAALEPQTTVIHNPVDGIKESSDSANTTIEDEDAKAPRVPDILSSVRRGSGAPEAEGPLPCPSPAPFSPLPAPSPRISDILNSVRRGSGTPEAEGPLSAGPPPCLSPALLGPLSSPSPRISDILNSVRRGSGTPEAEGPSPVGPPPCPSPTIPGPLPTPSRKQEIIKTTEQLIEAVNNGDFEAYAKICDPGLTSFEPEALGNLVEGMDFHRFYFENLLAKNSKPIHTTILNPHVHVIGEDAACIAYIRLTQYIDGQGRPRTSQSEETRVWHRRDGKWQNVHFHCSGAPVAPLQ
Phosphorylase b kinase gamma catalytic chain, liver/testis isoform, sequence (P15735 whole entry, canonical isoform): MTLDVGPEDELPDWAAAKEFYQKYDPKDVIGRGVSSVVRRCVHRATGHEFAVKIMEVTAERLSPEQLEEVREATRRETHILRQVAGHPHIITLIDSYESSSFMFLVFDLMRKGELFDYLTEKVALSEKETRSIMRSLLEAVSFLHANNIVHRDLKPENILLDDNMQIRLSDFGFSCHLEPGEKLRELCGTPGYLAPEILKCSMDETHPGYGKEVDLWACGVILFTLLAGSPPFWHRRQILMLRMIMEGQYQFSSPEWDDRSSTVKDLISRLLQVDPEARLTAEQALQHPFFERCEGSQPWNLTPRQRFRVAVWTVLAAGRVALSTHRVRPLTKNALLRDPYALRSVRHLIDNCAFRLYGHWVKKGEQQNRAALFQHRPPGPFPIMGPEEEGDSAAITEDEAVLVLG
Tyrosine-protein kinase JAK3, sequence (P52333 whole entry): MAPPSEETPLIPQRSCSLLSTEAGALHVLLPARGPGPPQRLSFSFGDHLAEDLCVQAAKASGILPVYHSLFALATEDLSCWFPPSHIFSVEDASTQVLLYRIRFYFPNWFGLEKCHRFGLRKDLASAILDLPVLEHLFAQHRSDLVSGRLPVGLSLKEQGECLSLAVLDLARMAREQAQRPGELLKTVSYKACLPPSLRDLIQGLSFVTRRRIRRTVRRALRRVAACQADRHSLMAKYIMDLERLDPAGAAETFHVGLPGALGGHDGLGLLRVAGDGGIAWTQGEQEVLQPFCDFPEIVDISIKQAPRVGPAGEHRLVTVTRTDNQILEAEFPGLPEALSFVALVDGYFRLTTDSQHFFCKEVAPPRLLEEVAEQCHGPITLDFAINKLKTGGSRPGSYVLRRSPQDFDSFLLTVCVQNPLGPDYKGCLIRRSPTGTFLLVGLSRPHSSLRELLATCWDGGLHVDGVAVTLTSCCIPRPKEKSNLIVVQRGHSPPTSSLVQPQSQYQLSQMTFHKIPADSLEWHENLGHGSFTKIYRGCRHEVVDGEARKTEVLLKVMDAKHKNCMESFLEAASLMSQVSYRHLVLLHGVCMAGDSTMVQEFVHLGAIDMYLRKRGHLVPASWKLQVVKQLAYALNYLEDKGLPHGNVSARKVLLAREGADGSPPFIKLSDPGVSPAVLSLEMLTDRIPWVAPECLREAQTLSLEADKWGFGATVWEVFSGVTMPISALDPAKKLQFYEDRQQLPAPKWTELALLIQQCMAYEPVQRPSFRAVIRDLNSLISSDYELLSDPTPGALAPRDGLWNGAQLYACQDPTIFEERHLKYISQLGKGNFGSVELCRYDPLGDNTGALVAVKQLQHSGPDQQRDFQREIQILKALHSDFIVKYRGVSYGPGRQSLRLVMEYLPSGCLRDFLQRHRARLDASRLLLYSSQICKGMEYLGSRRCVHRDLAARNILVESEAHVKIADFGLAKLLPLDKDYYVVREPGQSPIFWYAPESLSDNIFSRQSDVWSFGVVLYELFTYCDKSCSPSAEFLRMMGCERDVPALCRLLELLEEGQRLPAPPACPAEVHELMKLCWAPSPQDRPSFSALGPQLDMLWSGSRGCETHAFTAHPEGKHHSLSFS

For `FC(F)(F)c1ccc(CNc2ccc(Cc3c[nH]c4ncc(Cl)cc34)cn2)cn1` [PEXIDARTINIB], the Activity (Mus musculus [1]) was 229.
With `COc1ncc(F)cc1CNc1ccc(Cc2c[nH]c3ncc(C)cc23)c(F)n1` [PLX-5622] the Activity (Mus musculus [2]) was 1, the concentration at 336 h [3] was 963 ng/mL and the IC50 [4] was greater than 1000 nM. It also gave an Activity [5] of 0 RPKM, a Flu intensity (Mus musculus [6]) of 2.499 a.u and an IC50 [7] greater than 1000 nM. It also gave an Activity [8] of 0.341 RPKM, an IC50 [9] greater than 1000 nM and an Activity (Mus musculus [10]) of 59.835%. The Activity [11] was 269, the IC50 [12] was greater than 1000 nM and the IC50 [13] was greater than 1000 nM. The Activity [14] was 0.984 RPKM, the IC50 [15] was greater than 1000 nM and the IC50 [16] was greater than 1000 nM. For the same molecule, the IC50 [17] was greater than 1000 nM, the Activity [18] was 3 and the Activity (Mus musculus [19]) was 7. For the same molecule, the Activity [20] was 8.715 RPKM, the IC50 [21] was greater than 1000 nM and the half-life [22] was 2.6 h.
